# Data taken from ChEMBL document CHEMBL1154716, “Synthesis of some new S-triazine based chalcones and their derivatives as potent antimicrobial agents” (2010).
# Calls of active or inactive are those of the source. The calls are words filed in the database; no cut-off is given here.
# Key:
# Enterobacter cloacae [1] = assay: Antimicrobial activity against Enterobacter cloacae at 10 ug/disk after 24 hrs by disk diffusion assay; assay type: functional
# Outline: (§1)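 Disc diffusion on 4 mm filter discs. Bacteria are grown overnight in LB at 28 C, then adjusted in saline to 1.0 × 10^5 cfu/ml. The suspension is mixed into top agar over peptone agar plates. Plates are incubated 24 h at 28 C, and growth-inhibition zone diameter is measured. Streptomycin and ampicillin controls are applied from a 1 mg/ml stock. Tests are done in duplicate.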
# Enterobacter cloacae [2] = assay: Antimicrobial activity against Enterobacter cloacae at 1 umol/spot after 18 hrs by TLC-bioautographic method; assay type: functional
# Outline: (§2)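 TLC bioautography. Samples are spotted on silica gel TLC plates, then sprayed with bacteria (1.0 × 10^5 cfu/ml) in tryptic soy broth. Plates are incubated 18 h at 37 C and sprayed with 3% aqueous p-iodonitrotetrazolium violet. After a further 3 h, growth is stopped with 70% EtOH. White zones on a pink background are scored as inhibition-zone diameter with standard errors.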
# Bacillus cereus [3] = assay: Antimicrobial activity against Bacillus cereus after 24 hrs by microdilution technique; assay type: functional
# Outline: (§3)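 Broth microdilution in LB medium. Inoculum is 1.0 × 10^4 cfu per well, from a saline-adjusted suspension of 1.0 × 10^5 cfu/ml. Compounds are dissolved in DMSO. Incubated 24 h at 28 C. MIC is the lowest concentration with no visible growth under a binocular microscope. MBC is read by subculture into fresh broth for 72 h, with no growth taken as 99.5% kill. OD is read at 655 nm.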
# Micrococcus flavus [4] = assay: Antimicrobial activity against Micrococcus flavus at 10 ug/disk after 24 hrs by disk diffusion assay; assay type: functional; settings: for zone of inhibition at 10 µg/disc: read-out: IZ; outline: as §1
# Bacillus cereus [5] = assay: Antimicrobial activity against Bacillus cereus at 1 umol/spot after 18 hrs by TLC-bioautographic method; assay type: functional; outline: as §2
# Escherichia coli [6] = assay: Antimicrobial activity against Escherichia coli at 1 umol/disk after 24 hrs by disk diffusion assay; assay type: functional; outline: as §1
# Bacillus cereus [7] = assay: Antimicrobial activity against Bacillus cereus at 10 ug/disk after 24 hrs by disk diffusion assay; assay type: functional; outline: as §1
# Micrococcus flavus [8] = assay: Antimicrobial activity against Micrococcus flavus after 24 hrs by microdilution technique; assay type: functional; outline: as §3
# Staphylococcus aureus [9] = assay: Antimicrobial activity against Staphylococcus aureus at 1 umol/disk after 24 hrs by disk diffusion assay; assay type: functional; outline: as §1
# Bacillus cereus [10] = assay: Antimicrobial activity against Bacillus cereus at 1 umol/disk after 24 hrs by disk diffusion assay; assay type: functional; outline: as §1
# Escherichia coli [11] = assay: Antimicrobial activity against Escherichia coli after 24 hrs by microdilution technique; assay type: functional; outline: as §3
# Micrococcus flavus [12] = assay: Antimicrobial activity against Micrococcus flavus at 1 umol/disk after 24 hrs by disk diffusion assay; assay type: functional; outline: as §1
# Listeria monocytogenes [13] = assay: Antimicrobial activity against Listeria monocytogenes at 10 ug/disk after 24 hrs by disk diffusion assay; assay type: functional; outline: as §1
# Escherichia coli [14] = assay: Antimicrobial activity against Escherichia coli at 10 ug/disk after 24 hrs by disk diffusion assay; assay type: functional; outline: as §1
# Listeria monocytogenes [15] = assay: Antimicrobial activity against Listeria monocytogenes at 1 umol/disk after 24 hrs by disk diffusion assay; assay type: functional; outline: as §1
# Salmonella typhimurium [16] = assay: Antimicrobial activity against Salmonella Typhimurium after 24 hrs by microdilution technique; assay type: functional, Salmonella enterica subsp. enterica serovar Typhimurium; settings: Salmonella enterica; outline: as §3
# Staphylococcus aureus [17] = assay: Antimicrobial activity against Staphylococcus aureus at 10 ug/disk after 24 hrs by disk diffusion assay; assay type: functional; outline: as §1
# Pseudomonas aeruginosa [18] = assay: Antimicrobial activity against Pseudomonas aeruginosa at 1 umol/disk after 24 hrs by disk diffusion assay; assay type: functional; outline: as §1
# Staphylococcus aureus [19] = assay: Antimicrobial activity against Staphylococcus aureus after 24 hrs by microdilution technique; assay type: functional; outline: as §3
# Pseudomonas aeruginosa [20] = assay: Antimicrobial activity against Pseudomonas aeruginosa at 1 umol/spot after 18 hrs by TLC-bioautographic method; assay type: functional; outline: as §2
# Salmonella typhimurium [21] = assay: Antimicrobial activity against Salmonella Typhimurium at 10 ug/disk after 24 hrs by disk diffusion assay; assay type: functional, organism-based; settings: Salmonella enterica subsp. enterica serovar Typhimurium; outline: as §1
# Pseudomonas aeruginosa [22] = assay: Antimicrobial activity against Pseudomonas aeruginosa at 10 ug/disk after 24 hrs by disk diffusion assay; assay type: functional; outline: as §1
# Staphylococcus aureus [23] = assay: Antimicrobial activity against Staphylococcus aureus at 1 umol/spot after 18 hrs by TLC-bioautographic method; assay type: functional; outline: as §2
# Listeria monocytogenes [24] = assay: Antimicrobial activity against Listeria monocytogenes after 24 hrs by microdilution technique; assay type: functional; outline: as §3
# Salmonella typhimurium [25] = assay: Antimicrobial activity against Salmonella Typhimurium at 1 umol/disk after 24 hrs by disk diffusion assay; assay type: functional, organism-based; settings: Salmonella enterica subsp. enterica serovar Typhimurium; outline: as §1
# Listeria monocytogenes [26] = assay: Antimicrobial activity against Listeria monocytogenes at 1 umol/spot after 18 hrs by TLC-bioautographic method; assay type: functional; outline: as §2
# Pseudomonas aeruginosa [27] = assay: Antimicrobial activity against Pseudomonas aeruginosa after 24 hrs by microdilution technique; assay type: functional; outline: as §3
# Micrococcus flavus [28] = assay: Antimicrobial activity against Micrococcus flavus at 1 umol/spot after 18 hrs by TLC-bioautographic method; assay type: functional; outline: as §2
# Salmonella typhimurium [29] = assay: Antimicrobial activity against Salmonella Typhimurium at 1 umol/spot after 18 hrs by TLC-bioautographic method; assay type: functional, Salmonella enterica subsp. enterica serovar Typhimurium; outline: as §2
# Enterobacter cloacae [30] = assay: Antimicrobial activity against Enterobacter cloacae at 1 umol/disk after 24 hrs by disk diffusion assay; assay type: functional; outline: as §1
# Enterobacter cloacae [31] = assay: Antimicrobial activity against Enterobacter cloacae after 24 hrs by microdilution technique; assay type: functional; outline: as §3
# Escherichia coli [32] = assay: Antimicrobial activity against Escherichia coli at 1 umol/spot after 18 hrs by TLC-bioautographic method; assay type: functional; outline: as §2
# [33] = Salmonella enterica subsp. enterica serovar Typhimurium
Compound,inhibition zone (IZ) (Enterobacter cloacae [1]),inhibition zone (IZ) (Enterobacter cloacae [2]),MBC (Bacillus cereus [3]) [µM],MIC (Bacillus cereus [3]) [µM],inhibition zone (IZ) (Bacillus cereus [5]),inhibition zone (IZ) (Escherichia coli [6]),inhibition zone (IZ) (Bacillus cereus [7]),MBC (Micrococcus flavus [8]) [µM],MIC (Micrococcus flavus [8]) [µM],inhibition zone (IZ) (Staphylococcus aureus [9]),inhibition zone (IZ) (Bacillus cereus [10]),MBC (Escherichia coli [11]) [µM],MIC (Escherichia coli [11]) [µM],inhibition zone (IZ) (Micrococcus flavus [12]),inhibition zone (IZ) (Listeria monocytogenes [13]),inhibition zone (IZ) (Escherichia coli [14]),inhibition zone (IZ) (Listeria monocytogenes [15]),MBC (Salmonella typhimurium [16]) [µM],MIC (Salmonella typhimurium [16]) [µM],inhibition zone (IZ) (Staphylococcus aureus [17]),also measured
N#Cc1c(-c2cccs2)cc(-c2ccc(Nc3nc(Nc4ccccc4)nc(Nc4ccccc4)n3)cc2)nc1N,inactive,0.08 millimeter,90,45,inactive,inactive,inactive,90,45,inactive,inactive,90,45,0.04 millimeter,inactive,inactive,inactive,90,45,inactive,zone of inhibition at 10 µg/disc (Micrococcus flavus [4]): 7 mm; inhibition zone (IZ) (Pseudomonas aeruginosa [18]): inactive; MBC (Staphylococcus aureus [19]): 180 µM; MIC (Staphylococcus aureus [19]): 90 µM; inhibition zone (IZ) (Pseudomonas aeruginosa [20]): inactive; inhibition zone (IZ) (Salmonella typhimurium [21]): inactive; inhibition zone (IZ) (Pseudomonas aeruginosa [22]): inactive; inhibition zone (IZ) (Staphylococcus aureus [23]): inactive; MBC (Listeria monocytogenes [24]): 360 µM; MIC (Listeria monocytogenes [24]): 180 µM; inhibition zone (IZ) (Salmonella typhimurium [25]): inactive; inhibition zone (IZ) (Listeria monocytogenes [26]): 0.09 millimeter; MBC (Pseudomonas aeruginosa [27]): 180 µM; MIC (Pseudomonas aeruginosa [27]): 90 µM; inhibition zone (IZ) (Micrococcus flavus [28]): 0.08 millimeter; inhibition zone (IZ) (Salmonella typhimurium [29]): 0.07 millimeter; inhibition zone (IZ) (Enterobacter cloacae [30]): inactive; MBC (Enterobacter cloacae [31]): 180 µM; MIC (Enterobacter cloacae [31]): 90 µM; inhibition zone (IZ) (Escherichia coli [32]): 0.06 millimeter
Nc1nc(-c2ccc(Nc3nc(Nc4ccccc4)nc(Nc4ccccc4)n3)cc2)cc(-c2cccs2)n1,inactive,0.08 millimeter,378,189,0.09 millimeter,inactive,inactive,378,189,inactive,inactive,378,189,0.04 millimeter,inactive,inactive,inactive,378,189,inactive,zone of inhibition at 10 µg/disc (Micrococcus flavus [4]): 6 mm; inhibition zone (IZ) (Pseudomonas aeruginosa [18]): inactive; MBC (Staphylococcus aureus [19]): 378 µM; MIC (Staphylococcus aureus [19]): 189 µM; inhibition zone (IZ) (Pseudomonas aeruginosa [20]): inactive; inhibition zone (IZ) (Salmonella typhimurium [21]): inactive; inhibition zone (IZ) (Pseudomonas aeruginosa [22]): inactive; inhibition zone (IZ) (Staphylococcus aureus [23]): 0.03 millimeter; MBC (Listeria monocytogenes [24]): 756 µM; MIC (Listeria monocytogenes [24]): 756 µM; inhibition zone (IZ) (Salmonella typhimurium [25]): inactive; inhibition zone (IZ) (Listeria monocytogenes [26]): 0.08 millimeter; MBC (Pseudomonas aeruginosa [27]): 756 µM; MIC (Pseudomonas aeruginosa [27]): 756 µM; inhibition zone (IZ) (Micrococcus flavus [28]): 0.08 millimeter; inhibition zone (IZ) (Salmonella typhimurium [29]): 0.09 millimeter; inhibition zone (IZ) (Enterobacter cloacae [30]): inactive; MBC (Enterobacter cloacae [31]): 378 µM; MIC (Enterobacter cloacae [31]): 189 µM; inhibition zone (IZ) (Escherichia coli [32]): inactive
CC(=O)N1N=C(c2ccc(Nc3nc(Nc4ccccc4)nc(Nc4ccccc4)n3)cc2)CC1c1ccc([N+](=O)[O-])cc1 (stereo not given),inactive,0.09 millimeter,171,85,0.1 millimeter,inactive,inactive,342,171,inactive,inactive,342,171,0.04 millimeter,inactive,inactive,inactive,684,684,inactive,zone of inhibition at 10 µg/disc (Micrococcus flavus [4]): 10 mm; inhibition zone (IZ) (Pseudomonas aeruginosa [18]): inactive; MBC (Staphylococcus aureus [19]): 342 µM; MIC (Staphylococcus aureus [19]): 171 µM; inhibition zone (IZ) (Pseudomonas aeruginosa [20]): inactive; inhibition zone (IZ) (Salmonella typhimurium [21]): inactive; inhibition zone (IZ) (Pseudomonas aeruginosa [22]): inactive; inhibition zone (IZ) (Staphylococcus aureus [23]): inactive; MBC (Listeria monocytogenes [24]): 684 µM; MIC (Listeria monocytogenes [24]): 684 µM; inhibition zone (IZ) (Salmonella typhimurium [25]): inactive; inhibition zone (IZ) (Listeria monocytogenes [26]): 0.09 millimeter; MBC (Pseudomonas aeruginosa [27]): 684 µM; MIC (Pseudomonas aeruginosa [27]): 684 µM; inhibition zone (IZ) (Micrococcus flavus [28]): 0.07 millimeter; inhibition zone (IZ) (Salmonella typhimurium [29]): 0.1 millimeter; inhibition zone (IZ) (Enterobacter cloacae [30]): inactive; MBC (Enterobacter cloacae [31]): 684 µM; MIC (Enterobacter cloacae [31]): 684 µM; inhibition zone (IZ) (Escherichia coli [32]): inactive
O=C(/C=C/c1cccs1)c1ccc(Nc2nc(Nc3ccccc3)nc(Nc3ccccc3)n2)cc1,inactive,0.08 millimeter,408,204,inactive,inactive,inactive,408,204,inactive,inactive,816,408,inactive,inactive,inactive,inactive,816,408,inactive,inhibition zone (IZ) (Micrococcus flavus [4]): inactive; inhibition zone (IZ) (Pseudomonas aeruginosa [18]): inactive; MBC (Staphylococcus aureus [19]): 816 µM; MIC (Staphylococcus aureus [19]): 408 µM; inhibition zone (IZ) (Pseudomonas aeruginosa [20]): inactive; inhibition zone (IZ) (Salmonella typhimurium [21]): inactive; inhibition zone (IZ) (Pseudomonas aeruginosa [22]): inactive; inhibition zone (IZ) (Staphylococcus aureus [23]): inactive; MBC (Listeria monocytogenes [24]): 816 µM; MIC (Listeria monocytogenes [24]): 408 µM; inhibition zone (IZ) (Salmonella typhimurium [25]): inactive; inhibition zone (IZ) (Listeria monocytogenes [26]): 0.08 millimeter; MBC (Pseudomonas aeruginosa [27]): 816 µM; MIC (Pseudomonas aeruginosa [27]): 408 µM; inhibition zone (IZ) (Micrococcus flavus [28]): inactive; inhibition zone (IZ) (Salmonella typhimurium [29]; [33]): inactive; inhibition zone (IZ) (Enterobacter cloacae [30]): inactive; MBC (Enterobacter cloacae [31]): 408 µM; MIC (Enterobacter cloacae [31]): 204 µM; inhibition zone (IZ) (Escherichia coli [32]): inactive
Nc1nc(-c2ccc(Nc3nc(Nc4ccccc4)nc(Nc4ccccc4)n3)cc2)cc(-c2ccc([N+](=O)[O-])cc2)n1,inactive,inactive,352,176,inactive,inactive,inactive,704,352,inactive,inactive,352,176,inactive,inactive,inactive,inactive,704,352,inactive,inhibition zone (IZ) (Micrococcus flavus [4]): inactive; inhibition zone (IZ) (Pseudomonas aeruginosa [18]): inactive; MBC (Staphylococcus aureus [19]): 352 µM; MIC (Staphylococcus aureus [19]): 176 µM; inhibition zone (IZ) (Pseudomonas aeruginosa [20]): inactive; inhibition zone (IZ) (Salmonella typhimurium [21]): inactive; inhibition zone (IZ) (Pseudomonas aeruginosa [22]): inactive; inhibition zone (IZ) (Staphylococcus aureus [23]): inactive; MBC (Listeria monocytogenes [24]): 704 µM; MIC (Listeria monocytogenes [24]): 704 µM; inhibition zone (IZ) (Salmonella typhimurium [25]): inactive; inhibition zone (IZ) (Listeria monocytogenes [26]): 0.1 millimeter; MBC (Pseudomonas aeruginosa [27]): 704 µM; MIC (Pseudomonas aeruginosa [27]): 352 µM; inhibition zone (IZ) (Micrococcus flavus [28]): 0.07 millimeter; inhibition zone (IZ) (Salmonella typhimurium [29]; [33]): inactive; inhibition zone (IZ) (Enterobacter cloacae [30]): inactive; MBC (Enterobacter cloacae [31]): 352 µM; MIC (Enterobacter cloacae [31]): 176 µM; inhibition zone (IZ) (Escherichia coli [32]): inactive
